Assay outcomes deposited in PubChem BioAssay by several laboratories.
Cl transport mod: modulators of human KCC2 chloride dependent transport; Q9H2X9; KCC2 cells, thallium flux FluoZin-2 fluorescence; B-score of Tl+ flux slope (higher = more flux/activation; lower = inhibition) at 10 µM; actives 2.2% (n = 190,000); AID 1456;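 active means thallium flux slope and its plate-corrected score both differing from the plate sample mean at a set confidence after two filtering rounds, in either direction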;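 further: slope of fluorescence scaled to starting intensity during 10 to 20 s after thallium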
KCNK3 inh: human KCNK3 channel inhibition, primary screen; CHO-KCNK3 thallium flux, FluxOR fluorescence; active compounds read low; actives 0.84% (n = 340,000); B-score at 10 µM; AID 602410; O14649;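 active means B-score under library mean minus 4 SD, starting fluorescence ratio at most library mean plus 5 SD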;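 further: more negative B-score means stronger inhibition of thallium flux through KCNK3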
Target sequence (O14649 whole entry, looked up): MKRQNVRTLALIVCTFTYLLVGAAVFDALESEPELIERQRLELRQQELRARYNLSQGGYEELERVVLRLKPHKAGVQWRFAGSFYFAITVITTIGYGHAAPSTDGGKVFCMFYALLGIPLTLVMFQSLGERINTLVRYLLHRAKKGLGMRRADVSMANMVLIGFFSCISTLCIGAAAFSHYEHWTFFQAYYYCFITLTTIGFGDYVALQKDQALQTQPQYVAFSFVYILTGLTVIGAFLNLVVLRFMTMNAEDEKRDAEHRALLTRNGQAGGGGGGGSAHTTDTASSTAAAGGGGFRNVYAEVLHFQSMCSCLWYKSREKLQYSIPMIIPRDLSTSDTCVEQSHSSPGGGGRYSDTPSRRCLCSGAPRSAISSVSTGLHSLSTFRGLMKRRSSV
hERG protect: hERG (human) protection from proarrhythmic block; Q12809; CHO-hERG, FluxOR thallium flux, dofetilide IC70 present; activation (rescue from dofetilide block), less the hit threshold, % at 10 µM; actives 0.51% (n = 310,000);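 active means activation above the mean of controls blocked by dofetilide plus 5 SD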;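 further: thallium influx through hERG after potassium depolarization seen as dye fluorescence rise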
KCNQ1 pot: potentiates or activates the human KCNQ1 potassium channel; actives 0.35% (n = 310,000); CHO-K1 KCNQ1, thallium flux FluxOR fluorescence; active compounds read high; B-score at 10 µM;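 active means fluorescence ratio B-score, a plate-corrected score, at least three library SD, with initial intensity B-score within 5 SD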
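Schedule – 37 °C overnight plating, 90-min dark dye load, 20-min compound pretreatment · System – stable KCNQ1 CHO-K1 line · Probe or stimulus – thallium- and potassium-containing depolarizing buffer · Measured by – kinetic FluxOR fluorescence, 10 s baseline plus 110 s post-stimulus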
KCNK9 inh: human KCNK9 channel inhibition; HEK293 KCNK9, FluxOR thallium flux fluorescence; active compounds read low; AID 488922; B-score at 10 µM; actives 1.2% (n = 310,000); Q9NPC2;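 active means ratio B-score over 3 SD below the library mean, with starting fluorescence within 5 SD of its mean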;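 further: negative B-score means less thallium flux so channel inhibition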
KCNQ1 block: blocks the human KCNQ1 potassium channel. actives 1.3% (n = 310,000). CHO-K1 KCNQ1, FluxOR thallium flux fluorescence; active compounds read high. B-score at 10 µM;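 active means compounds whose thallium flux B-score, printed positive for inhibition, exceeds three library SD while starting fluorescence stays within three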;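 further: channel opened by potassium depolarization with thallium stimulus after 20 min compound exposure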
KCNK3 confirm: confirmation of human KCNK3 two-pore domain potassium channel inhibitors | ratio percent of control, % at 10 µM | shares compounds with KCNK3 inh | CHO-KCNK3 thallium flux, FluxOR fluorescence; 0% buffer, 100% carvedilol maximal block | actives 99% (n = 2,400);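 active means ratio percent of control, averaged over triplicates, above buffer control mean plus 5 SD, cut at about 64% in these data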;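 further: ratio is the fluorescence rise from min to max over baseline after thallium stimulus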
KCNK3 noninduced: counter-screen for KCNK3 inhibitors: effect in non-induced cells; shares compounds with KCNK3 inh; non-induced KCNK3 parental cells, FluxOR thallium flux; active compounds read low; thallium flux ratio (lower = more inhibition) at 10 µM; actives 40% (n = 2,400); AID 651747;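 active means thallium flux ratio, averaged over three wells, more than 5 SD below the buffer control mean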;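 further: host cells are CHO cells without KCNK3 induction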
Each line names hits and unclear results; the compound was inactive in the other large screens (follow-up assays come after a bar, where shown). A selection: hits, their analogues and other compounds. The true share with any hit is near 4.1%.

Cn1c2ccccc2c(=O)c2cc(C#Cc3cccc(N)c3)ccc21	none (no result: Cl transport mod, hERG protect, KCNQ1 pot, KCNK9 inh, KCNQ1 block)
C=CCC(=O)NC1CC(C)(C)Cc2c1cnn2-c1ccccc1C (centres undefined)	none (no result: Cl transport mod)
CC(=O)Oc1c(/C=C(\C#N)C(N)=O)[nH]c2ccccc12	KCNK3 inh -9 (no result: Cl transport mod) | KCNK3 confirm 101 | KCNK3 noninduced 0.14
COc1ccccc1CNC(=O)c1sccc1-c1ccccc1	KCNK3 inh -10 (no result: Cl transport mod) | KCNK3 confirm 103 | KCNK3 noninduced inactive
CC(C)(C)n1nnnc1C(c1cccnc1)N1CCN(c2cccc(C(F)(F)F)c2)CC1 (centres undefined)	KCNK3 inh -10 | KCNK3 confirm 77 | KCNK3 noninduced inactive
Cc1cc(O)c(C(C)C)cc1C1(c2cc(C(C)C)c(O)cc2C)OC(=O)c2ccccc21	KCNK3 inh -9.1 | KCNK3 confirm 120 | KCNK3 noninduced 0.15
CCc1cc(C(=O)N/N=C/c2ccc(OC)cc2)c2ccccc2n1	none (no result: Cl transport mod)
CCCNC(=O)c1c(N)n(-c2cc(OC)cc(OC)c2)c2nc3ccccc3nc12	KCNK3 inh -9.18 | KCNK3 confirm 125.0 | KCNK3 noninduced inactive
CC(CS(=O)(=O)c1ccccc1[N+](=O)[O-])N1CCOCC1 (centres undefined)	KCNK3 inh -9.13 | KCNK3 confirm 84.0 | KCNK3 noninduced inactive
CCOC(=O)c1ccc(NC(=O)CCC(CC)C(=O)O)cc1 (centres undefined)	none (no result: Cl transport mod)
Cc1ccc(NS(=O)(=O)c2ccc(-c3cnc(C4CC4)o3)cc2)c(C)c1	KCNK3 inh -10 (no result: Cl transport mod) | KCNK3 confirm 132 | KCNK3 noninduced 0.14
